{"source": "paper PMC5271563", "about": "(ChemMedChem, 2016)", "key": {"hCD44(21–178) [1]": {"target": "T1, hCD44(21–178) (Homo sapiens, UniProt P16070)", "T1 sequence (P16070 21-178)": "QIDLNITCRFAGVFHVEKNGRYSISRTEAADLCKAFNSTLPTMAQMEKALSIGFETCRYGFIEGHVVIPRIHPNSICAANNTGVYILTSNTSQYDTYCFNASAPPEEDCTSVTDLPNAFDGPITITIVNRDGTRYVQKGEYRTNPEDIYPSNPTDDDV", "assay": "Isothermal Titration Calorimetry", "format": "binding", "conditions": "23°C, pH 6.7, 5% DMSO"}, "hCD44(21–178) [2]": {"target": "T1, hCD44(21–178)", "assay": "Saturation Transfer Difference", "format": "binding", "conditions": "saturating for 2 seconds at −0.28 ppm", "in_short": "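STD spectra used 128 scans, with 2 s saturation on-resonance at −0.28 ppm and off-resonance reference at −10 ppm. Samples contained hCD44(21–178) and test ligand, with HA8 as positive control. Conditions: 300 K in 50 mM phosphate, 150 mM NaCl, 0.02% NaN3, pH 6.7, on a 600 or 700 MHz spectrometer with cryoprobe.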"}, "hCD44(21–178) [3]": {"target": "T1, hCD44(21–178)", "assay": "ITC competition", "format": "binding"}, "hCD44(21–178) [4]": {"target": "T1, hCD44(21–178)", "assay": "NMR binding: 2D [1H,15N]-sofast-HMQC / 1D 1H-aliphatic spectra of 15N-hCD44", "conditions": "for binding by 2D [1H,15N]-sofast-HMQC: 20 μM 15N-hCD44(21–178)", "in_short": "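Human CD44 HA-binding domain (Q21–V178) was expressed in E. coli BL21(DE3) gold pLysS in M9 with 15NH4Cl, refolded from urea-solubilised inclusion bodies, and purified as monomer by size exclusion. 2D [1H,15N]-sofast-HMQC (48 scans) and 1D 1H (128 scans) spectra were recorded at 300 K in 50 mM phosphate, 150 mM NaCl, 0.02% NaN3, pH 6.7. Spectra were compared with and without test peptide.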"}, "hCD44(21–178) [5]": {"target": "T1, hCD44(21–178)", "assay": "NMR displacement / ternary binding experiments by 2D [1H,15N]-sofast-HMQC"}, "DF1485 antibody": {"test_system": "DF1485 antibody", "assay": "2D [1H,13C]-HSQC of 13C-A6 peptide with antibody", "format": "binding, mouse", "conditions": "5 μM 13C-A6 peptide, 4 μM DF1485", "in_short": "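Test peptide carries a 13C-labelled N-acetyl methyl. 2D [1H,13C]-HSQC spectra were recorded without and with the mouse anti-CD44 monoclonal antibody DF1485 ([…]), using 64 scans and 4096 × 128 complex points. Conditions: 300 K, 600 or 700 MHz with cryoprobe, 50 mM phosphate, 150 mM NaCl, 0.02% NaN3, pH 6.7. Read-out was broadening or chemical shift change of the methyl signal.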"}, "[6]": {"assay": "Solubility under binding study conditions", "format": "physicochemical", "conditions": "under the binding study conditions"}}, "note": "Entries after “also recorded” stand apart in the source; their conditions may differ.", "data": [{"compound": "CC(=O)N[C@H]1[C@H](O[C@H]2[C@H](O)[C@@H](O)[C@H](O[C@H]3[C@H](O)[C@@H](CO)O[C@@H](O[C@H]4[C@H](O)[C@@H](O)[C@H](O[C@H]5[C@H](O)[C@@H](CO)O[C@@H](O[C@H]6[C@H](O)[C@@H](O)[C@H](O[C@H]7[C@H](O)[C@@H](CO)OC(O)[C@@H]7NC(C)=O)O[C@@H]6C(=O)O)[C@@H]5NC(C)=O)O[C@@H]4C(=O)O)[C@@H]3NC(C)=O)O[C@@H]2C(=O)O)O[C@H](CO)[C@@H](O)[C@@H]1O[C@@H]1O[C@H](C(=O)O)[C@@H](O)[C@H](O)[C@H]1O", "note": "(stereo partly drawn) [HA8, [GlcNAc-GlcUA]4]", "values": [{"measurement": "enthalpy of binding ΔH (ITC)", "setting": "hCD44(21–178) [1]; hCD44 73 μM titrated with 1.6 mM HA8", "value": -0.7, "unit": "kcal/mol"}, {"measurement": "STD effect", "setting": "hCD44(21–178) [2]", "value": "significant STD effect"}, {"measurement": "ΔH of HA8 binding in presence of compound 3 (ITC)", "setting": "hCD44(21–178) [3]; 750-fold molar excess (55 mM) compound 3", "value": -0.83, "unit": "kcal/mol"}, {"measurement": "Kd of HA8 in presence of compound 3 (ITC)", "setting": "hCD44(21–178) [3]; hCD44(21–178) incubated with 750-fold molar excess (55 mM) compound 3, titrated with 1.6 mM HA8, 23°C, pH 6.7, 5% DMSO", "value": 37.5, "unit": "µM"}, {"measurement": "chemical shift perturbations in 2D [1H,15N]-sofast-HMQC", "setting": "hCD44(21–178) [4]; 20 μM hCD44(21–178), 220 μM HA8, 300 K, pH 6.7", "value": "widespread perturbations"}]}, {"compound": "Ac-KPSSPPEE-NH2 [A6 Peptide]", "values": [{"measurement": "direct interaction by ITC", "setting": "hCD44(21–178) [1]; hCD44 73 μM titrated with 1 mM A6 peptide", "value": "absence of direct interactions"}, {"measurement": "displacement of DF1485 antibody from hCD44(21–178)", "setting": "hCD44(21–178) [5]; 10 μM 15N-hCD44(21–178), 10 μM DF1485, addition of 500 μM A6 peptide", "value": "not displaced"}, {"measurement": "binding to hCD44 in complex with HA8", "setting": "hCD44(21–178) [5]; A6, 15N-labeled hCD44(21–178)", "value": "did not observe significant binding"}, {"measurement": "binding by 2D [1H,15N]-sofast-HMQC", "setting": "hCD44(21–178) [4]; 500 μM A6 peptide, pH 6.7, listed as A6", "value": "could not observe any significant binding"}, {"measurement": "binding by 2D [1H,15N]-sofast-HMQC", "setting": "hCD44(21–178) [4]; 500 μM A6 peptide, pH 6.7, listed as A6-peptide", "value": "absence of appreciable binding"}, {"measurement": "binding by 2D [1H,15N]-sofast-HMQC", "setting": "hCD44(21–178) [4]; 500 μM A6 peptide, pH 6.7, listed as A6 peptide", "value": "No appreciable binding"}, {"measurement": "interaction between 13C-A6 peptide and DF1485 antibody", "setting": "DF1485 antibody", "value": "no appreciable binding"}]}, {"compound": "Ac-SRPQGPFL-NH2", "values": [{"measurement": "binding by 2D [1H,15N]-sofast-HMQC", "setting": "hCD44(21–178) [4]; 400 μM peptide", "value": "no significant binding"}]}, {"compound": "H-RLVSYNGIIFFLK-NH2 [A5G27]", "values": [{"measurement": "binding by 2D [1H,15N]-sofast-HMQC", "setting": "hCD44(21–178) [4]; 200 μM A5G27", "value": "no evidence of binding"}, {"measurement": "solubility", "setting": "[6]", "value": "limited solubility; also recorded: fairly low solubility"}]}]}
